Dynein cargo inh: blocks dynein driven cargo transport along microtubules | 3617.4 mouse cells, GR-EGFP nuclear translocation imaging; test concentration mostly 20 µM; stimulated with dexamethasone, 1 µM; hits give low values | z-score, hits read low | hit rate 0.47% among 220,000 | AID 1381;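 active = plate z-score of nuclear minus cytoplasmic receptor signal below a set negative limit, without overly bright fluorescence or cell loss, cut at about -3.5 in these data, passing the limit was not always enough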;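 note: z-score of nuclear minus cytoplasmic ring GR-EGFP intensity difference per well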
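Also added: dexamethasone, 1.0 µM final. Medium: tet-free, stripped-serum medium. Detection: fixed, Hoechst-stained cells imaged at 10x for EGFP. Read-out: nuclear-to-cytoplasmic GR-EGFP distribution per well. Times: induction 48 h, compound 1 h, agonist 30 min.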
KCC2 mod: modulates chloride dependent transport by human KCC2; hit rate 2.2% among 190,000; B-score of Tl+ flux slope (higher = more flux/activation; lower = inhibition) at 10 µM; KCC2 cells, thallium flux FluoZin-2 fluorescence; Q9H2X9;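 active = thallium flux slope and its plate-corrected score both differing from the plate sample mean at a set confidence after two filtering rounds, in either direction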;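 note: slope of fluorescence scaled to starting intensity during 10 to 20 s after thallium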
DTT redox prof: compounds producing H2O2 with reducing agent – biochemical, NIH compound library profiling, artefact control for MLSCN library redox annotation, primary screen; DTT-dependent redox cycling H2O2, phenol red/HRP absorbance; 100% = 100 µM peroxide control, 0% = buffer; activation, % at 10 µM; hit rate 0.03% among 200,000;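 active = activation of at least 50% relative to the plate's high and low controls in the primary single-dose screen; inactive = activation below 50%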;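 note: compound incubated with DTT at 0.8 mM final as the reducing agent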
ROMK primary: modulates human ROMK potassium channel activity. P48048. Tet-inducible ROMK, thallium flux fluorescence; actives lie on both sides. B-score at 10 µM. hit rate 2% among 130,000. AID 1918;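 active = signal ratio slope over the read window, or its plate-corrected B-score, at least 3 SD from the plate mean, either direction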;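 note: B-score of the F/F0 ratio slope over 7 to 12 s after thallium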
Target sequence (P48048 whole entry, looked up): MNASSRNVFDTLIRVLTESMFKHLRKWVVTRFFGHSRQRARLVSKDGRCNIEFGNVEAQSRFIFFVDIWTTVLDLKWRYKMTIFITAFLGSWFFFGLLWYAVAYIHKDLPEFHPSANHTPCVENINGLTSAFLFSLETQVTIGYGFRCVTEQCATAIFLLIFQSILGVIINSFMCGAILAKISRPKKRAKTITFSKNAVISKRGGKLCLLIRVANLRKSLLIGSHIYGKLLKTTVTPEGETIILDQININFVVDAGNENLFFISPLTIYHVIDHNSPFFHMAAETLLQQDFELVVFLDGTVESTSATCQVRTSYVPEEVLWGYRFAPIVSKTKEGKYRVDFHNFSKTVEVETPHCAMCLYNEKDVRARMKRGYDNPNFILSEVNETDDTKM
Autophagy HCS: autophagy modulation, high-content screen; MEF GFP-LC3 puncta imaging; test concentration mostly 10 µM; calls only at 10 µM (by protocol); hit rate 0.98% among 190,000;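 active = percentage of spot-positive cells more than 3 SD above its plate mean, without a fluorescence outlier flag or 80% toxicity; inconclusive = no clear call, values can overlap the other calls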
Dynein inh conf: dynein cargo transport inhibition, confirmation; hit rate 69% among 1,000; AID 463116; shares compounds with Dynein cargo inh; calls only at 20 µM; 3617.4 GR-EGFP nuclear translocation imaging, dexamethasone-induced;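 active = inhibition of receptor movement into the nucleus at or above a set limit in both runs, with normal cell brightness and cell count; inconclusive = limit reached in only one run, brightness and count normal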;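 note: dexamethasone at 1 µM final in well for 30 min; nuclear minus cytoplasmic GR-EGFP mean intensity difference in channel 2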
ROMK retest: human ROMK channel modulation, retest confirmation; shares compounds with ROMK primary; ROMK thallium flux, fluorescence ratio; hits give low values; normalized thallium flux (F/F0 slope) at 10 µM; hit rate 54% among 3,000; AID 1917;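 active = Flux at 10 µM at least 3 SD below or above vehicle control mean in one or both replicates; inconclusive = no clear call, values can overlap the other calls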
Large screens that a line does not name were inactive (follow-up assays come after a bar, where shown). The list is not random: actives were taken first. Their share in the collection is about 4.1%.

COc1ccc2oc(C(=O)OCC(=O)/C(C#N)=C(\C)N)c(C)c2c1	none
N#C/C(=C\c1ccccc1)C(=O)N(c1ccccn1)C1CCCCC1	Dynein cargo inh -3.93 (no result: ROMK primary) | Dynein inh conf inactive | ROMK retest 0.0452
CC(=O)NCCc1c[nH]c2ccc(OCC(O)CNC(C)(C)C)cc12 (stereo unspecified)	none (no result: DTT redox prof, ROMK primary, Autophagy HCS)
COc1cccc(C(=O)N2C(C(=O)O)CSC2c2ccccc2Cl)c1 (stereo unspecified)	none
C=CC1CN(CC(=O)OC)S(=O)(=O)c2ccccc21 (stereo unspecified)	none (no result: DTT redox prof, ROMK primary, Autophagy HCS) | ROMK retest inactive
CCOc1ccc(N2CC(=O)N/C2=N\c2nc(C)cc(C)n2)cc1	none (no result: ROMK primary) | ROMK retest inactive
CNC(=O)NC(=O)C(C)OC(=O)c1cc2c(s1)CCCCC2 (stereo unspecified)	none (no result: ROMK primary)
Cc1ccc(CN=Cc2[nH]c3ccc(Br)c(Cl)c3c2O)cc1	ROMK primary -3.21, Autophagy HCS active | Dynein inh conf active | ROMK retest 0.0454
CS(=O)(=O)c1ccc(S(=O)CC(=O)OCc2ccccc2)c([N+](=O)[O-])c1 (stereo unspecified)	ROMK primary -5.34 (no result: KCC2 mod) | Dynein inh conf active | ROMK retest 0.0534
FC(F)(F)c1cnc(COc2cc(Cl)cc(Cl)c2)c(Cl)c1	none (no result: DTT redox prof, ROMK primary, Autophagy HCS) | ROMK retest inactive
CCN1CC=C2C(C#N)=C(N)C(C#N)(C#N)C(CCc3ccccc3)C2C1 (stereo unspecified)	Autophagy HCS active (no result: ROMK primary) | Dynein inh conf inactive | ROMK retest 0.0567
CNC(=O)c1nnsc1S(=O)c1ccc(Cl)cc1 (stereo unspecified)	Dynein cargo inh -4.99, ROMK primary -8.78 | Dynein inh conf active | ROMK retest 0.049
Cc1cc(NC(=O)CSc2nncc(=O)n2N)no1	none
Cc1cc(C(=O)N2CCN(c3ccccn3)CC2)no1	none (no result: ROMK primary)
Cc1cccn2c(=O)c(C=O)c(N3CC(C)OC(C)C3)nc12 (stereo unspecified)	none
COc1cc(/C=C(/C(=O)c2cccs2)c2nc3ccccc3[nH]2)ccc1O	Dynein cargo inh -3.96 (no result: ROMK primary) | Dynein inh conf active | ROMK retest 0.0553
Cn1c(=O)c(=O)n(C)c2cc(S(=O)(=O)Nc3ccc4c(c3)OCCO4)ccc21	none (no result: ROMK primary)
CCCNC(=O)c1nnsc1S(=O)c1ccc(Cl)cc1 (stereo unspecified)	Dynein cargo inh -4.76, ROMK primary -6.4 | Dynein inh conf active | ROMK retest 0.0553
O=C(/C(=C/c1ccc(Cl)cc1)c1nc2ccccc2[nH]1)c1cccs1	Dynein cargo inh -4.47, ROMK primary -5.42, Autophagy HCS active | Dynein inh conf active | ROMK retest 0.0567
CCCNC(=O)c1nnsc1S(=O)(=O)c1ccc(Cl)cc1	Dynein cargo inh -4.2, ROMK primary -4.87 | Dynein inh conf active | ROMK retest 0.0474
CSCCC(N=C(NS(=O)(=O)c1ccccc1)c1ccccc1)C(=O)O (stereo unspecified)	none (no result: DTT redox prof, ROMK primary, Autophagy HCS)
CCCCN1C(=O)/C(=C/C=C2\N(C)c3ccccc3C2(C)C)SC1=S	ROMK primary -4.4, Autophagy HCS active | Dynein inh conf inactive | ROMK retest 0.0394
O=C(CCl)Nc1cccc(Oc2ccccc2)c1	Dynein cargo inh -4.28, ROMK primary -4.76 | Dynein inh conf active | ROMK retest inconclusive
CCN(CC)CCNc1ncnc2c1sc1nc(N3CCCC3)c3c(c12)CC(C)(C)OC3	none
Clc1ccccc1OCc1nnc(-c2ccccc2Br)o1	none (no result: ROMK primary)
CCOC(=O)c1c(NC(=O)CN2CCCc3ccccc32)sc(C)c1CC	none
CC(=O)NCc1ccc(C(=O)CCl)cc1	Dynein cargo inh -6.81, ROMK primary -2 | Dynein inh conf active | ROMK retest 0.0577
C=C1C(=O)C=C2CN(C(=O)c3ccccc3)[C@@](Cc3ccc(F)cc3)(C(=O)OC)[C@@H]12	Dynein cargo inh -4.96, ROMK primary -4.4 | Dynein inh conf active | ROMK retest 0.0496
Cc1ccc(C(=O)NC(C#N)=C(Cl)Cl)cc1	Dynein cargo inh -4.25 | Dynein inh conf active | ROMK retest 0.0613
CN(C)c1ccc(/C=N/NC(=O)c2ccccc2Cl)cc1	none | ROMK retest inactive

Compound activity from PubChem.
